The values that follow come from ChEMBL document CHEMBL3102807, “Angustifonines A and B, cytotoxic bisindole alkaloids from Bousigonia angustifolia” (J Nat Prod, 2014).

Holding throughout (type): functional, cell-based
For experiment [1], the system named is MCF7. In words: Cytotoxicity against human MCF7 cells after 48 hrs by MTT assay. The following applies: MCF7, 48 h. Put shortly:
(§1)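 Cells kept in RPMI-1640 or DMEM with 10% FBS, 37 °C, 5% CO2; adherent cells allowed to attach 12 h in 96-well plates. Exposed in triplicate to 0.0625, 0.32, 1.6, 8 and 40 μM for 48 h, cisplatin and paclitaxel as positive controls. MTT (100 μg/well) added for 4 h at 37 °C, lysis in 20% SDS/50% DMF, OD at 595 nm; IC50 by Reed–Muench method.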
(In general: Formazan colour is commonly taken as a measure of viable cells.)

Experiment [2] relates to A549. In words: Cytotoxicity against human A549 cells after 48 hrs by MTT assay. The following applies: A549, 48 h. The gist of the method:
as §1

Experiment [3] deals with HL-60. Kind of experiment: Cytotoxicity against human HL60 cells after 48 hrs by MTT assay. The following applies: HL-60, 48 h. The gist of the method: as §1
The subject of experiment [4] is SMMC-7721. Kind of experiment: Cytotoxicity against human SMMC7721 cells after 48 hrs by MTT assay. To be noted: SMMC-7721, 48 h. The gist of the method:
as §1

In experiment [5] the test system is SW480. Kind of experiment: Cytotoxicity against human SW480 cells after 48 hrs by MTT assay. To be noted: SW480, 48 h. Put shortly:
as §1

As for `CC[C@]12C=CCN3Cc4c(n(c5ccccc5c4=O)[C@@H](c4cc5c(cc4OC)NC4=C(C(=O)OC)C[C@]6([C@@H](C)O)C=CCN7CC[C@@]45[C@@H]76)C1)[C@@H]32`, the IC50 is 12.1 µM in experiment [1]; 16.2 µM in experiment [2]; 9.6 µM in experiment [3]; 15.3 µM in experiment [4]; 13.9 µM in experiment [5].
The matching figures for `CC(=O)O[C@H]1C(=O)[C@@]2(C)[C@H]([C@H](OC(=O)c3ccccc3)[C@]3(O)C[C@H](OC(=O)[C@H](O)[C@@H](NC(=O)c4ccccc4)c4ccccc4)C(C)=C1C3(C)C)[C@]1(OC(C)=O)CO[C@@H]1C[C@@H]2O` [PACLITAXEL]: under 0.008 µM, under 0.008 µM, under 0.008 µM, under 0.008 µM and under 0.008 µM.
For `CC[C@]12C=CCN3Cc4c(n(c5ccccc5c4=O)[C@@H](c4cc5c(cc4OC)NC4=C(C(=O)OC)C[C@]6(CC)C=CCN7CC[C@@]45[C@@H]76)C1)[C@@H]32` the same measures were 3.61 µM, 7.23 µM, 3.03 µM, 10.6 µM and 2.71 µM.

Broadly, the IC50 is the concentration that inhibits the measured activity by half. The low end stands for greater potency in that assay, the high end for weaker potency in that assay.
